Results as given in ChEMBL document CHEMBL1132616, “6-Substituted benzopyrans as potassium channel activators: synthesis, vasodilator properties, and multivariate analysis” (1999).

Assays:
Rattus norvegicus [1] = organism: Rattus norvegicus; assay: Relaxant potency in rat aorta.; type: functional
Outline: (§1)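 Aortic rings (5 mm wide) were denuded of endothelium, confirmed by the absence of a dilator response to 1 mmol/L acetylcholine. Tracheal strips were cut through the ring opposite the muscle layer. Tissues were mounted in 7-mL baths for isometric force recording. Once contraction was stable, cumulative concentration–effect curves were run. Compounds came from 10^-2 M DMSO stocks diluted in water, with final bath DMSO at most 2%.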

Rattus norvegicus [2] = organism: Rattus norvegicus; assay: Relaxant potency in rat trachea.; type: functional; outline: as §1

Row | SMILES | Log 1/C (Rattus norvegicus [1]) | Log 1/C (Rattus norvegicus [2])
1 | CC1(C)C=C(n2ccccc2=O)c2cc(C(F)(F)F)ccc2O1 | 7.61 | 7.37
2 | CC1(C)C=C(n2ccccc2=O)c2cc(Br)ccc2O1 | 7.84 | 7.53
3 | CC1(C)C=C(n2ccccc2=O)c2cc(-c3ccncc3)ccc2O1 | 6.68 | 6.32
4 | CC1(C)C=C(n2ccccc2=O)c2cc(C(=N)NO)ccc2O1 | 5.99 | 5.51
5 | CC1(C)C=C(n2ccccc2=O)c2cc(C(=O)c3ccccc3C(F)(F)F)ccc2O1 | 6.76 | 5.78
6 | CC1(C)C=C(n2ccccc2=O)c2cc(C(=O)c3ccccc3F)ccc2O1 | 7.08 | 6.34
7 | CCC(=O)c1ccc2c(c1)C(n1ccccc1=O)=CC(C)(C)O2 | 6.63 | 5.85
8 | CC1(C)C=C(n2ccccc2=O)c2cc(OCC(=O)c3ccc(F)cc3)ccc2O1 | 4.63 | 4.77
9 | CC1(C)C=C(n2ccccc2=O)c2cc(OCC(=O)c3ccccc3)ccc2O1 | 5.05 | 4.69
10 | Cc1ccccc1C(=O)c1ccc2c(c1)C(n1ccccc1=O)=CC(C)(C)O2 | 6.83 | 6.25
11 | CC1(C)C=C(n2ccccc2=O)c2cc(OC(=O)Nc3ccccc3F)ccc2O1 | 5.38 | 4.22
12 | CC1(C)C=C(n2ccccc2=O)c2cc(C(=O)c3c(F)cccc3F)ccc2O1 | 6.97 | 5.99
13 | CC1(C)C=C(n2ccccc2=O)c2cc(O)ccc2O1 | 5.44 | 5.31
14 | COc1ccc(C(=O)c2ccc3c(c2)C(n2ccccc2=O)=CC(C)(C)O3)cc1 | 6.15 | 5.72
15 | COc1ccc2c(c1)C(n1ccccc1=O)=CC(C)(C)O2 | 6.55 | 5.99
16 | CC1(C)C=C(n2ccccc2=O)c2cc(OC(=O)Nc3ccccc3C(F)(F)F)ccc2O1 | 5.58 | 5.19
17 | CC1(C)C=C(n2ccccc2=O)c2cc(C(=O)c3ccc(O)cc3)ccc2O1 | 6.65 | 5.87

Row | SMILES | Log 1/C (Rattus norvegicus [1]) | Log 1/C (Rattus norvegicus [2])
18 | CC1(C)C=C(n2ccccc2=O)c2cc(OC(=O)Nc3ccccc3)ccc2O1 | 5.3 | 4.89
19 | CC1(C)C=C(n2ccccc2=O)c2cc(C(=O)c3cccs3)ccc2O1 | 6.4 | 5.84
20 | CC1(C)C=C(n2ccccc2=O)c2cc(C(=O)c3ccccc3)ccc2O1 | 6.61 | 6.21
21 | CC1(C)C=C(n2ccccc2=O)c2cc(C(=O)c3ccco3)ccc2O1 | 6.49 | 5.92
22 | CC1(C)C=C(n2ccccc2=O)c2cc(C(=O)c3ccccc3[N+](=O)[O-])ccc2O1 | 6.17 | 5.64
23 | CC1(C)C=C(n2ccccc2=O)c2cc(C(=N)S)ccc2O1 | 6.21 | 5.96
24 | CC(=O)c1ccc2c(c1)C(n1ccccc1=O)=CC(C)(C)O2 | 7.37 | 6.65
25 | Cc1ccc(C)n1-c1ccc2c(c1)C(n1ccccc1=O)=CC(C)(C)O2 | 7.27 | 6.78
26 | CC1(C)C=C(n2ccccc2=O)c2cc(C(=O)c3ccc([N+](=O)[O-])cc3)ccc2O1 | 6.2 | 6.09
27 | CC1(C)C=C(n2ccccc2=O)c2ccccc2O1 | 5.43 | 5.05
28 | CC(=O)Oc1ccc2c(c1)C(n1ccccc1=O)=CC(C)(C)O2 | 5.6 | 4.97
29 | CC1(C)C=C(n2ccccc2=O)c2cc(OS(=O)(=O)F)ccc2O1 | 7.95 | 7.22
30 | CC1(C)C=C(n2ccccc2=O)c2cc(C=O)ccc2O1 | 6.91 | 6.14
31 | CC1(C)C=C(n2ccccc2=O)c2cc(OC(=O)Nc3ccc(F)cc3)ccc2O1 | 5.3 | 4.37
32 | CC1(C)C=C(n2ccccc2=O)c2cc(C=C(C#N)C#N)ccc2O1 | 6.95 | 6.3
33 | CC1(C)C=C(n2ccccc2=O)c2cc(OC(=O)Nc3ccc(C(F)(F)F)cc3)ccc2O1 | 5.1 | 4.54
34 | CC1(C)C=C(n2ccccc2=O)c2cc(C#N)ccc2O1 [BIMAKALIM] | 7.67 | 7.1
